The target of series [1] is T1, Estrogen receptor (Homo sapiens) (UniProt P03372).
T1 sequence (whole entry): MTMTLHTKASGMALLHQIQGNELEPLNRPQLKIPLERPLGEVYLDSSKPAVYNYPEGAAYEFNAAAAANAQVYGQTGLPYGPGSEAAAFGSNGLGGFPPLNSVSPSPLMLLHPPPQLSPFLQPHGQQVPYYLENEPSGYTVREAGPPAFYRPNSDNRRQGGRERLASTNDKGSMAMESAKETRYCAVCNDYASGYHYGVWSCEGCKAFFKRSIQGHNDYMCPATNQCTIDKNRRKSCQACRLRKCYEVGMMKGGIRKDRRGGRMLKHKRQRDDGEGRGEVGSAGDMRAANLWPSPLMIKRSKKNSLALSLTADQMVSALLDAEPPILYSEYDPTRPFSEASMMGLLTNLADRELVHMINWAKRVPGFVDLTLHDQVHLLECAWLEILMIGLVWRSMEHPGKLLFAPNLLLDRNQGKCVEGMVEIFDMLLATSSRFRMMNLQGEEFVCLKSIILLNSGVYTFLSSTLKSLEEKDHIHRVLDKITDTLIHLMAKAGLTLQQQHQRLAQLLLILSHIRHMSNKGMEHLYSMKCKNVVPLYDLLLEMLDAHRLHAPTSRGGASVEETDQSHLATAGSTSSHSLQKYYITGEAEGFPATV
Put plainly: Antagonist activity at human ER ligand binding domain expressed in african green monkey COS7 cells in presence of 17-beta-estradiol by Gal4 hybrid assay. It counts as cell-based. Particulars: COS-7. The essentials: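 Gal4-steroid receptor LBD fusion plasmid plus GAL4_UAS (5 copies, E1b TATA)-luciferase reporter, 50 ng/well each, transfected 16 h into COS-7 cells grown in phenol red-free DMEM with 10% charcoal/dextran-treated FBS. Compound treatment 20 h, then luciferase read-out. Antagonist mode uses 3 nM aldosterone (hMR) or 5 nM 17β-estradiol (hER). Values are the average of at least duplicate determinations.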

The nature of series [2]: AUC (0 to infinity) in cynomolgus monkey at 5 mg/kg, po. It counts as ADME, organism-based, Macaca fascicularis. Details: dose 5 mg/kg, route oral, time infinity. Conditions: plasma.
Series [3] can be described thus: AUC (0 to infinity) in Sprague-Dawley rat at 5 mg/kg, po. It counts as ADME, organism-based. Details: time infinity, dose 5 mg/kg, route oral. Particulars: plasma.
Series [4] has as its target T2, Glucocorticoid receptor (Homo sapiens) (UniProt P04150).
T2 sequence (whole entry): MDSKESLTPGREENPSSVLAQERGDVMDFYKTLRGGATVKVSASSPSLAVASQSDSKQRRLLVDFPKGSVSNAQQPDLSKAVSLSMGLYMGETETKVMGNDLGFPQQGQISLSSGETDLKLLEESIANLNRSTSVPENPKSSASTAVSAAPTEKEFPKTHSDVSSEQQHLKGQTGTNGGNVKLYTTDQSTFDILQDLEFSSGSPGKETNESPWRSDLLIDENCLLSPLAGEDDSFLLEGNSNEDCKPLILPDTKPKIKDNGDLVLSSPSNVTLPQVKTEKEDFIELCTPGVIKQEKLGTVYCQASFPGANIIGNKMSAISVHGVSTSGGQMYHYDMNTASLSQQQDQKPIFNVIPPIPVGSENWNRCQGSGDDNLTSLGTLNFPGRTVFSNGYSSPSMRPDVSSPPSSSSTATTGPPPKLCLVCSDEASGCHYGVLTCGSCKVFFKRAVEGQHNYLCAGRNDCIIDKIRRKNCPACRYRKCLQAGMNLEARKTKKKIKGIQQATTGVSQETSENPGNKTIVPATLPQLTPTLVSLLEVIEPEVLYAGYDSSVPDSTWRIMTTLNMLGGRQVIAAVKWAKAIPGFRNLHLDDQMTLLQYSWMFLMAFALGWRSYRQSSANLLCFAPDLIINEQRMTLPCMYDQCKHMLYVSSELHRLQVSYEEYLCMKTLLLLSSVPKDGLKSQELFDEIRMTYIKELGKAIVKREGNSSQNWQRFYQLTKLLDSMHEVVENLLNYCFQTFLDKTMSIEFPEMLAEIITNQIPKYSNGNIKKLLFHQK
Put plainly: Antagonist activity at human GR ligand binding domain expressed in african green monkey COS7 cells in presence of Dexamethasone by Gal4 hybrid assay. The format is cell-based. Conditions: COS-7.

A short description of series [5]: Oral bioavailability in Sprague-Dawley rat at 5 mg/kg. It counts as ADME, organism-based. Conditions: in vivo. The essentials:
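Female Sprague–Dawley rats dosed as 1-in-4 cassette or discrete studies. iv in DMSO/PEG200 20:80; po in aqueous 2% Tween 80/0.5% methyl cellulose. Parameters reported: C0, Cmax, t1/2, plasma clearance, Vss, AUC0-inf and %F.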

For another series, the system named is Rhesus monkey. Description: Effect on endometrium weight of rhesus monkey. It counts as functional, Macaca mulatta. The essentials: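 Adult female rhesus macaques (n=3) with regular cycles dosed 10 mg/(kg·day) po in 2% Tween 80/0.5% methylcellulose with cherry flavoring for 28 days from cycle day 2. Serum estradiol and progesterone measured every 3 days. Necropsy on day 28. Uterine weights are of half the uterus; KI-67 and mitotic indices counted per 1000 cells. Values given as mean ± SE.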

A short description of series [6]: AUC (0 to infinity) in Sprague-Dawley rat at 1 mg/kg, iv. It counts as ADME, organism-based. Conditions: plasma. Details: time infinity, dose 1 mg/kg, route intravenous.

Activity calls are given as the source filed them. The rule behind the calls is not given here.

The term AUC(0-inf) denotes the area under the concentration-time curve extrapolated to infinity. As a reminder, the bioavailability is dose-corrected exposure relative to a reference, in per cent. With `Cn1c(C#N)ccc1-c1cc(F)c2c(c1)C(C)(C)C(=O)N2`, the result in series [1] and in series [4] was inactive. Also, the results for the AUC(0-inf) in series [2], in series [3] and in series [6] were 5740 ng·h/mL, 7150 ng·h/mL and 4650 ng·h/mL, respectively. This molecule also gave a bioavailability in series [5] of 31%. Besides, in the series with Rhesus monkey, the Activity worked out at 60 mg.

Values taken from ChEMBL document CHEMBL1144664, “Design, synthesis, and SAR of new pyrrole-oxindole progesterone receptor modulators leading to 5-(7-fluoro-3,3-dimethyl-2-oxo-2,3-dihydro-1H-indol-5-yl)-1-methyl-1H-pyrrole-2-carbonitrile (WAY-255348)” (J Med Chem, 2008).
